Source: ChEMBL document CHEMBL4732168, “Dihydroquinazolines enhance 20S proteasome activity and induce degradation of α-synuclein, an intrinsically disordered protein associated with neurodegeneration” (Bioorg Med Chem Lett, 2021)
Blank lines part the entries; values can stand above or below the molecule they belong to.

How the values were obtained:
Type in all cases: protein-complex assay
[1] = target: T1, 20S proteasome (Homo sapiens) (UniProt P49721+P20618+P28074+P28062+P28065+P28072+P25786+P25787+P25788+P25789+P28066+P60900+O14818+Q8TAA3+P40306+A5LHX3+P49720+P28070+Q99436); assay: (§1) Activation of human 20S proteosome assessed as increase in 7-amino-4-methylcoumarin release at 30 uM using mixture of chymotrypsin-like Suc-LLVY-AMC, trypsin-like Boc-LRR-AMC and caspase-like Z-LLE-AM fluorogenic peptides as substrates preincubated for 15 mins followed by substrate mixture addition and measured for 1 hr by fluorescence assay relative to control; conditions: filed as activator, time 75.0 min
In short: (§2)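 Purified human 20S proteasome pre-incubated 15 min at 37°C with compound (3, 10 or 30 μM) or DMSO vehicle. Substrate mix then added: Suc-LLVY-AMC, Boc-LRR-AMC and Z-LLE-AMC, 13.3 μM each. AMC fluorescence followed over 1 h. Fold increase in activity calculated against untreated 20S.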

[2] = target: T1, 20S proteasome (Homo sapiens); assay: Activation of human 20S proteosome assessed as concentration required to cause double the proteosome activity using chymotrypsin-like Suc-LLVY-AMC, trypsin-like Boc-LRR-AMC and caspase-like Z-LLE-AM fluorogenic peptides as substrates; conditions: filed as activator
In short: (§3)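 Human 20S proteasome activity measured by AMC fluorescence over time. Each fluorogenic substrate (CT-L Suc-LLVY-AMC, Tryp-L Boc-LRR-AMC, Casp-L Z-LLE-AMC) tested alone and as an equal-amount mixture. Six-point compound titration, 1.25–40 μM, run in triplicate. AC200, the concentration that doubles 20S activity, derived from the concentration-response curves.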

[3] = target: T1, 20S proteasome (Homo sapiens); assay: Activation of human 20S proteosome assessed as fold increase in proteosome activity at 2 uM using mixture of chymotrypsin-like Suc-LLVY-AMC, trypsin-like Boc-LRR-AMC and caspase-like Z-LLE-AM fluorogenic peptides as substrates by fluorescence assay relative to control; conditions: filed as activator
[4] = target: T1, 20S proteasome (Homo sapiens); assay: Activation of human 20S proteosome assessed as concentration required to cause double the proteosome activity using chymotrypsin-like Suc-LLVY-AMC fluorogenic peptide as substrate; conditions: filed as activator; in short: as §3
[5] = target: T1, 20S proteasome (Homo sapiens); assay: Activation of human 20S proteosome assessed as fold increase in proteosome activity at 12.9 uM using chymotrypsin-like Suc-LLVY-AMC fluorogenic peptide as substrate by fluorescence assay relative to control; conditions: filed as activator
[6] = target: T1, 20S proteasome (Homo sapiens); assay: Activation of human 20S proteosome assessed as concentration required to cause double the proteosome activity using caspase-like Z-LLE-AM fluorogenic peptide as substrate; conditions: filed as activator; in short: as §3
[7] = target: T1, 20S proteasome (Homo sapiens); assay: Activation of human 20S proteosome assessed as fold increase in proteosome activity at 5.6 uM using caspase-like Z-LLE-AM fluorogenic peptide as substrate by fluorescence assay relative to control; conditions: filed as activator
[8] = target: T1, 20S proteasome (Homo sapiens); assay: Activation of human 20S proteosome assessed as concentration required to cause double the proteosome activity using trypsin-like Boc-LRR-AMC fluorogenic peptide as substrate; conditions: filed as activator; in short: as §3
[9] = target: T1, 20S proteasome (Homo sapiens); assay: Activation of human 20S proteosome assessed as fold increase in proteosome activity at 5 uM using trypsin-like Boc-LRR-AMC fluorogenic peptide as substrate by fluorescence assay relative to control; conditions: filed as activator
[10] = target: T1, 20S proteasome (Homo sapiens); assay: as §1, with “3” for “30”; conditions: filed as activator, time 75.0 min; in short: as §2
[11] = target: T1, 20S proteasome (Homo sapiens); assay: Activation of human 20S proteosome assessed as fold increase in proteosome activity at 2.3 uM using mixture of chymotrypsin-like Suc-LLVY-AMC, trypsin-like Boc-LRR-AMC and caspase-like Z-LLE-AM fluorogenic peptides as substrates by fluorescence assay relative to control; conditions: filed as activator
[12] = target: T1, 20S proteasome (Homo sapiens); assay: Activation of human 20S proteosome assessed as fold increase in proteosome activity at 8.1 uM using chymotrypsin-like Suc-LLVY-AMC fluorogenic peptide as substrate by fluorescence assay relative to control; conditions: filed as activator
[13] = target: T1, 20S proteasome (Homo sapiens); assay: Activation of human 20S proteosome assessed as fold increase in proteosome activity at 5.8 uM using caspase-like Z-LLE-AM fluorogenic peptide as substrate by fluorescence assay relative to control; conditions: filed as activator
[14] = target: T1, 20S proteasome (Homo sapiens); assay: Activation of human 20S proteosome assessed as fold increase in proteosome activity at 2.5 uM using trypsin-like Boc-LRR-AMC fluorogenic peptide as substrate by fluorescence assay relative to control; conditions: filed as activator
[15] = target: T1, 20S proteasome (Homo sapiens); assay: Activation of human 20S proteosome assessed as fold increase in proteosome activity at 1.3 uM using mixture of chymotrypsin-like Suc-LLVY-AMC, trypsin-like Boc-LRR-AMC and caspase-like Z-LLE-AM fluorogenic peptides as substrates by fluorescence assay relative to control; conditions: filed as activator
[16] = target: T1, 20S proteasome (Homo sapiens); assay: Activation of human 20S proteosome assessed as fold increase in proteosome activity at 10.5 uM using chymotrypsin-like Suc-LLVY-AMC fluorogenic peptide as substrate by fluorescence assay relative to control; conditions: filed as activator
[17] = target: T1, 20S proteasome (Homo sapiens); assay: Activation of human 20S proteosome assessed as fold increase in proteosome activity at 2.8 uM using caspase-like Z-LLE-AM fluorogenic peptide as substrate by fluorescence assay relative to control; conditions: filed as activator
[18] = target: T1, 20S proteasome (Homo sapiens); assay: Activation of human 20S proteosome assessed as fold increase in proteosome activity at 1.7 uM using trypsin-like Boc-LRR-AMC fluorogenic peptide as substrate by fluorescence assay relative to control; conditions: filed as activator
[19] = target: T1, 20S proteasome (Homo sapiens); assay: Induction of human 20S proteosome mediated human alpha-synuclein degradation; conditions: filed as activator, dose 0.5-10 µM
In short: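 Compound pre-incubated with purified human 20S proteasome. Pure human α-synuclein then added and the mix incubated 4 h. Digests resolved and silver stained. α-Synuclein bands quantified using 20S proteasome subunits as loading control, n=3.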

fold change (FC) [1]: 2.8
SMILES: COc1ccc2c(c1)N=C(c1ccccc1)N(CCc1ccccn1)C2c1ccccc1 (configuration not stated)

fold change (FC) [1]: 2.7
SMILES: COc1ccc2c(c1)N=C(c1ccccc1)N(CC#N)C2c1ccccc1 (configuration not stated)

fold change (FC) [1]: 7.9 | AC200 [2]: 2 µM | fold change (FC) [3]: 10.1 | AC200 [4]: 12.9 µM | fold change (FC) [5]: 5.6 | AC200 [6]: 5.6 µM | fold change (FC) [7]: 13.4 | AC200 [8]: 5 µM | fold change (FC) [9]: 11.7 | Activity [10]: > 200%
SMILES: COc1ccc2c(c1)N=C(c1ccccc1)N(Cc1ccccc1)C2c1ccccc1 (configuration not stated)

fold change (FC) [1]: 6.7
SMILES: COc1ccc2c(c1)N=C(c1ccccc1)N(C1CCCCC1)C2c1ccccc1 (configuration not stated)

fold change (FC) [1]: 1.8
SMILES: COc1ccc2c(c1)N=C(C)N(Cc1ccccc1)C2c1ccccc1 (configuration not stated)

fold change (FC) [1]: 2.7
SMILES: COc1ccc2c(c1)N=C(C1CC1)N(Cc1ccccc1)C2c1ccccc1 (configuration not stated)

fold change (FC) [1]: 9.5 | AC200 [2]: 2.3 µM | fold change (FC) [11]: 11.1 | AC200 [4]: 8.1 µM | fold change (FC) [12]: 6.7 | AC200 [6]: 5.8 µM | fold change (FC) [13]: 15.3 | AC200 [8]: 2.5 µM | fold change (FC) [14]: 15 | Activity [10]: > 200%
SMILES: COc1ccc2c(c1)N=C(c1ccccc1)N(c1ccccc1)C2c1ccccc1 (configuration not stated)

fold change (FC) [1]: 8.2
SMILES: COc1ccc2c(c1)N=C(c1ccccc1)N(CC1CCCCC1)C2c1ccccc1 (configuration not stated)

fold change (FC) [1]: 1.6
SMILES: CCCCCCN1C(c2ccccc2)=Nc2cc(OC)ccc2C1c1ccccc1 (configuration not stated)

fold change (FC) [1]: 2.8
SMILES: CCCCCc1ccc2c(c1)N=C(c1ccccc1)N(Cc1ccccc1)C2c1ccccc1 (configuration not stated)

fold change (FC) [1]: 1
SMILES: COc1ccc2c(c1)N=C(c1ccccc1)N(C1CCN(C)CC1)C2c1ccccc1 (configuration not stated)

fold change (FC) [1]: 8.1
SMILES: Cc1ccc2c(c1)N=C(c1ccccc1)N(Cc1ccccc1)C2c1ccccc1 (configuration not stated)

fold change (FC) [1]: 2
SMILES: COc1ccc2c(c1)N=C(c1ccccc1)N(Cc1ccccn1)C2c1ccccc1 (configuration not stated)

fold change (FC) [1]: 2.3
SMILES: C=CCN1C(c2ccccc2)=Nc2cc(OC)ccc2C1c1ccccc1 (configuration not stated)

fold change (FC) [1]: 6.9
SMILES: COc1ccc2c(c1)N=C(c1ccccc1)N(c1ccccn1)C2c1ccccc1 (configuration not stated)

fold change (FC) [1]: 4
SMILES: c1ccc(CN2C(c3ccccc3)=Nc3ccccc3C2c2ccccc2)cc1 (configuration not stated)

fold change (FC) [1]: 5.3
SMILES: COc1ccc2c(c1)N=C(c1ccccc1)N(c1cccc3cccnc13)C2c1ccccc1 (configuration not stated)

fold change (FC) [1]: 6.5
SMILES: COc1ccc2c(c1)N=C(C1CCCCC1)N(Cc1ccccc1)C2c1ccccc1 (configuration not stated)

fold change (FC) [1]: 1.6
SMILES: COc1ccc2c(c1)N=C(c1ccccc1)N(CC1CCOCC1)C2c1ccccc1 (configuration not stated)

fold change (FC) [1]: 7 | AC200 [2]: 1.3 µM | fold change (FC) [15]: 5.5 | AC200 [4]: 10.5 µM | fold change (FC) [16]: 3.8 | AC200 [6]: 2.8 µM | fold change (FC) [17]: 10.6 | AC200 [8]: 1.7 µM | fold change (FC) [18]: 8.7 | Activity [19]: Dose-dependent effect | Activity [10]: > 200%
SMILES: COc1ccc2c(c1)N=C(c1ccccc1)N(C1CCN(Cc3ccccc3)CC1)C2c1ccccc1 (configuration not stated)

fold change (FC) [1]: 2.8
SMILES: CCCCCC1=Nc2cc(OC)ccc2C(c2ccccc2)N1Cc1ccccc1 (configuration not stated)

fold change (FC) [1]: 2.3
SMILES: COc1ccc2c(c1)N=C(C(C)C)N(Cc1ccccc1)C2c1ccccc1 (configuration not stated)

fold change (FC) [1]: 5.9
SMILES: COc1ccc2c(c1)N=C(c1ccccc1)N(c1cccnc1)C2c1ccccc1 (configuration not stated)

fold change (FC) [1]: 1.2
SMILES: COc1ccc2c(c1)N=C(c1ccccc1)N(CC1CCN(C)CC1)C2c1ccccc1 (configuration not stated)
